# Results gathered from unrelated publications.
# Lines come from different studies, so protocols differ.
# MAOB: Amine oxidase [flavin-containing] B (MAOB, Homo sapiens, UniProt P27338)
# GLO1: Lactoylglutathione lyase (GLO1, Homo sapiens, UniProt Q04760)
Structure (SMILES),target,observed,mode,method,concentration,notes,inhibition [%]
CCN1/C(=C/C(C)=O)Sc2ccc(F)cc21,"Endothelin receptor type B (EDNRB, Homo sapiens, UniProt P24530)",ligand displacement,,radioligand,10 µM,,0
O=C(Nc1ccc(Cl)cc1)c1ccc2c(c1)C(=O)NC2=O,MAOB,enzyme activity,inhibitor,,1 µM,,52
O=C(N[C@@H](CSCc1ccc([N+](=O)[O-])cc1)C(=O)NO)c1ccccc1,GLO1,enzyme activity,inhibitor,,1 µM,,46.1
NC/C(=C\F)COc1cccc(Cn2c(=S)[nH]c(=O)c3[nH]cnc32)c1,"Histamine H1 receptor (HRH1, Homo sapiens, UniProt P35367)",ligand displacement,,radioligand,10 µM,,< 50
O=C(N[C@@H](CSCc1ccccc1)C(=O)NO)c1ccccc1,GLO1,enzyme activity,inhibitor,,1 µM,,31.4
Cc1cc(F)cc2c(CCC(=O)N[C@@H]3C(=O)NC[C@H]3O)c(-c3ccc(F)cc3)[nH]c12,"Beta-1 adrenergic receptor (ADRB1, Homo sapiens, UniProt P08588)",cell-free assay,,,10 µM,,-1.5
O=C(Nc1ccccc1)c1ccc2c(c1)C(=O)NC2=O,MAOB,enzyme activity,inhibitor,,1 µM,,25
C#Cc1cc(-c2cc(Nc3nc(N[C@@H](C)c4ccc(F)cn4)ncc3Cl)n[nH]2)ccc1C=O,"Ribosomal protein S6 kinase alpha-6 (RPS6KA6, Homo sapiens, UniProt Q9UK32)",enzyme activity,inhibitor,,0.2 µM,,16.8
O=C(Nc1cccc(Cl)c1)c1ccc2c(c1)C(=O)NC2=O,MAOB,enzyme activity,inhibitor,,1 µM,,63.9
Cc1cc(O)c(-c2ccc([C@@H](C)CN(C)C)cc2)c2c1[nH]c(=O)c1sccc12,"Serine/threonine-protein kinase NLK (NLK, Homo sapiens, UniProt Q9UBE8)",cell-free assay,inhibitor,,0.1 µM,lysate,-4.94
